According to publication PMC4561207 (Child's nervous system : ChNS : official journal of the …, 2015):

Assay: Adverse events regardless of attribution
Assay type: in vivo, human
How it was run: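 Children with recurrent/refractory CNS tumours took oral drug once daily, continuously, in 28-day cycles. Dosing was stratified by EIACD use, with start/escalation levels 20–40 mg/m² (no EIACD) or 15–32 mg/m² (EIACD). Monitoring included weekly exam, serum chemistries, CBC and urine protein for 8 weeks, and TSH before each cycle. Events other than hypertension were graded by CTCAE v3, later v4.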

COc1cc2c(Oc3ccc4[nH]c(C)cc4c3F)ncnc2cc1OCCCN1CCCC1 [cediranib, Cediranib]
Anemia, events (patients) (grade 3 AE): 2(2) | Aspartate aminotransferase increased, events (patients) (grade 3 AE): 2(2) | Blurred vision, events (patients) (grade 3 AE): 1(1) | Capillary leak syndrome, events (patients) (grade 3 AE): 1(1) | Chest wall pain, events (patients) (grade 3 AE): 1(1) | Confusion, events (patients) (grade 3 AE): 1(1) | Dehydration, events (patients) (grade 3 AE): 4(4) | Depressed level of consciousness, events (patients) (grade 3 AE): 2(2) | Diarrhea, events (patients) (grade 3 AE): 3(3) | Dysphasia, events (patients) (grade 3 AE): 2(2) | Enterocolitis, events (patients) (grade 3 AE): 1(1) | Eye disorders - Other, specify, events (patients) (grade 3 AE): 1(1) | Fatigue, events (patients) (grade 3 AE): 4(4) | Headache, events (patients) (grade 3 AE): 7(5) | Hydrocephalus, events (patients) (grade 3 AE): 2(2) | Hyperkalemia, events (patients) (grade 3 AE): 1(1) | Hypermagnesemia, events (patients) (grade 3 AE): 1(1) | Hypernatremia, events (patients) (grade 3 AE): 2(1) | Hypertension, events (patients) (grade 3 AE): 10(10) | Hypertriglyceridemia, events (patients) (grade 3 AE): 1(1) | Hypokalemia, events (patients) (grade 3 AE): 3(2) | Hyponatremia, events (patients) (grade 3 AE): 5(5) | Lipase increased, events (patients) (grade 3 AE): 1(1) | Lymphocyte count decreased, events (patients) (grade 3 AE): 5(3) | Mucositis oral, events (patients) (grade 3 AE): 1(1) | Nausea, events (patients) (grade 3 AE): 3(3) | Neutrophil count decreased, events (patients) (grade 3 AE): 2(2) | Oral pain, events (patients) (grade 3 AE): 2(2) | Palmar-plantar erythrodysesthesia syndrome, events (patients) (grade 3 AE): 3(3) | Peripheral motor neuropathy, events (patients) (grade 3 AE): 2(2) | Proteinuria, events (patients) (grade 3 AE): 3(3) | Reversible posterior leukoencephalopathy syndrome, events (patients) (grade 3 AE): 1(1) | Seizure, events (patients) (grade 3 AE): 3(3) | Vomiting, events (patients) (grade 3 AE): 2(2) | Weight loss, events (patients) (grade 3 AE): 1(1) | White blood cell decreased, events (patients) (grade 3 AE): 1(1) | Alanine aminotransferase increased, events (patients) (grade 4 AE): 1(1) | Aspartate aminotransferase increased, events (patients) (grade 4 AE): 1(1) | Hypernatremia, events (patients) (grade 4 AE): 2(1) | Hyponatremia, events (patients) (grade 4 AE): 1(1) | Hypothyroidism, events (patients) (grade 4 AE): 1(1) | Lymphocyte count decreased, events (patients) (grade 4 AE): 1(1) | Nervous system disorders - Other, specify, events (patients) (grade 4 AE): 1(1) | Papilledema, events (patients) (grade 4 AE): 1(1) | Seizure, events (patients) (grade 4 AE): 1(1) | Abdominal pain, events (patients) (total AE): 11(11) | Acidosis, events (patients) (total AE): 7(5) | Alanine aminotransferase increased, events (patients) (total AE): 70(30) | Alkaline phosphatase increased, events (patients) (total AE): 4(3) | Anal mucositis, events (patients) (total AE): 1(1) | Anal pain, events (patients) (total AE): 1(1) | Anemia, events (patients) (total AE): 7(6) | Anorexia, events (patients) (total AE): 15(12) | Arthralgia, events (patients) (total AE): 1(1) | Aspartate aminotransferase increased, events (patients) (total AE): 45(23) | Back pain, events (patients) (total AE): 5(4) | Blood bilirubin increased, events (patients) (total AE): 18(10) | Blurred vision, events (patients) (total AE): 1(1) | Bone pain, events (patients) (total AE): 3(2) | Capillary leak syndrome, events (patients) (total AE): 1(1) | Cardiac troponin I increased, events (patients) (total AE): 1(1) | Chest wall pain, events (patients) (total AE): 2(2) | Cholesterol high, events (patients) (total AE): 1(1) | Chronic kidney disease, events (patients) (total AE): 1(1) | Confusion, events (patients) (total AE): 2(2) | Constipation, events (patients) (total AE): 9(4) | Cough, events (patients) (total AE): 5(4) | Creatinine increased, events (patients) (total AE): 5(3) | Dehydration, events (patients) (total AE): 8(7) | Depressed level of consciousness, events (patients) (total AE): 2(2) | Depression, events (patients) (total AE): 3(3) | Diarrhea, events (patients) (total AE): 63(32) | Dizziness, events (patients) (total AE): 5(3) | Dry mouth, events (patients) (total AE): 1(1) | Dry skin, events (patients) (total AE): 1(1) | Dyspepsia, events (patients) (total AE): 4(4) | Dysphasia, events (patients) (total AE): 3(3) | Edema face, events (patients) (total AE): 1(1) | Edema limbs, events (patients) (total AE): 2(2) | Endocrine disorders - Other, specify, events (patients) (total AE): 2(2) | Enterocolitis, events (patients) (total AE): 1(1) | Epistaxis, events (patients) (total AE): 6(5) | Eye disorders - Other, specify, events (patients) (total AE): 2(2) | Fatigue, events (patients) (total AE): 25(20) | Fecal incontinence, events (patients) (total AE): 2(2) | Fever, events (patients) (total AE): 3(3) | Flushing, events (patients) (total AE): 3(1) | GGT increased, events (patients) (total AE): 1(1) | Gastritis, events (patients) (total AE): 2(2) | Gastrointestinal disorders - Other, specify, events (patients) (total AE): 2(2) | Headache, events (patients) (total AE): 38(19) | Hematuria, events (patients) (total AE): 5(3) | Hemoglobin increased, events (patients) (total AE): 12(6) | Hoarseness, events (patients) (total AE): 1(1) | Hydrocephalus, events (patients) (total AE): 4(3) | Hypercalcemia, events (patients) (total AE): 6(3) | Hyperglycemia, events (patients) (total AE): 22(16) | Hyperkalemia, events (patients) (total AE): 4(4) | Hypermagnesemia, events (patients) (total AE): 15(9) | Hypernatremia, events (patients) (total AE): 16(5) | Hypertension, events (patients) (total AE): 59(38) | Hyperthyroidism, events (patients) (total AE): 2(2) | Hypertriglyceridemia, events (patients) (total AE): 1(1) | Hypoalbuminemia, events (patients) (total AE): 34(17) | Hypocalcemia, events (patients) (total AE): 26(16) | Hypoglycemia, events (patients) (total AE): 6(5) | Hypokalemia, events (patients) (total AE): 23(18) | Hypomagnesemia, events (patients) (total AE): 9(7) | Hyponatremia, events (patients) (total AE): 29(13) | Hypophosphatemia, events (patients) (total AE): 21(13) | Hypothyroidism, events (patients) (total AE): 21(15) | Hypoxia, events (patients) (total AE): 1(1) | INR increased, events (patients) (total AE): 1(1) | Intracranial hemorrhage, events (patients) (total AE): 4(4) | Investigations - Other, specify, events (patients) (total AE): 2(2) | Joint effusion, events (patients) (total AE): 1(1) | Leukoencephalopathy, events (patients) (total AE): 1(1) | Lipase increased, events (patients) (total AE): 2(1) | Lymphocyte count decreased, events (patients) (total AE): 31(13) | Malaise, events (patients) (total AE): 3(1) | Mucositis oral, events (patients) (total AE): 4(4) | Myalgia, events (patients) (total AE): 3(3) | Nausea, events (patients) (total AE): 25(16) | Nervous system disorders - Other, specify, events (patients) (total AE): 4(4) | Neutrophil count decreased, events (patients) (total AE): 23(11) | Non-cardiac chest pain, events (patients) (total AE): 3(3) | Oral pain, events (patients) (total AE): 4(4) | Pain in extremity, events (patients) (total AE): 9(7) | Pain, events (patients) (total AE): 4(4) | Palmar-plantar erythrodysesthesia syndrome, events (patients) (total AE): 17(7) | Papilledema, events (patients) (total AE): 1(1) | Pericardial effusion, events (patients) (total AE): 1(1) | Peripheral motor neuropathy, events (patients) (total AE): 4(4) | Platelet count decreased, events (patients) (total AE): 26(18) | Pleural effusion, events (patients) (total AE): 1(1) | Proteinuria, events (patients) (total AE): 40(21) | Rash acneiform, events (patients) (total AE): 2(2) | Rash maculo-papular, events (patients) (total AE): 6(5) | Rectal pain, events (patients) (total AE): 1(1) | Renal and urinary disorders - Other, specify, events (patients) (total AE): 1(1) | Respiratory, thoracic and mediastinal disorders - Other, specify, events (patients) (total AE): 2(2) | Reversible posterior leukoencephalopathy syndrome, events (patients) (total AE): 2(1) | Seizure, events (patients) (total AE): 7(6) | Serum amylase increased, events (patients) (total AE): 1(1) | Skin and subcutaneous tissue disorders - Other, specify, events (patients) (total AE): 2(2) | Skin ulceration, events (patients) (total AE): 2(2) | Stomach pain, events (patients) (total AE): 3(3) | Urinary frequency, events (patients) (total AE): 2(2) | Urinary retention, events (patients) (total AE): 3(3) | Vascular disorders - Other, specify, events (patients) (total AE): 2(2) | Voice alteration, events (patients) (total AE): 2(2) | Vomiting, events (patients) (total AE): 41(21) | Weight loss, events (patients) (total AE): 5(5) | White blood cell decreased, events (patients) (total AE): 23(14)
